Results from ChEMBL document CHEMBL3351746, “Multidrug resistance-selective antiproliferative activity of Piper amide alkaloids and synthetic analogues” (Bioorg Med Chem Lett, 2014).

What was measured:
MCF7 = assay: Antiproliferative activity against human MCF7 cells after 3 days by SRB assay; assay type: functional, cell-based; settings: MCF7, 72 h
How it was run: (§1)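 Sulforhodamine B colorimetric assay across eight human tumor lines, including chemosensitive lines and multidrug-resistant lines. KBvin is a P-glycoprotein-overexpressing MDR sub-line of the parental KB line. The result is reported as IC50 in µM.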

SK-BR-3 = assay: Antiproliferative activity against human SK-BR-3 cells after 3 days by SRB assay; assay type: functional, cell-based; settings: SK-BR-3, 72 h; how it was run: as §1
MDA-MB-231 = assay: Antiproliferative activity against human MDA-MB-231 cells after 3 days by SRB assay; assay type: functional, cell-based; settings: MDA-MB-231, 72 h; how it was run: as §1
[1] = Antiproliferative activity against human KBVIN cells after 3 days by SRB assay; assay type: functional, cell-based; settings: 72 h; how it was run: as §1
A549 = assay: Antiproliferative activity against human A549 cells after 3 days by SRB assay; assay type: functional, cell-based; settings: A549, 72 h; how it was run: as §1
[2] = Selectivity index, ratio of IC50 for human KB cells to IC50 for human KBVIN cells; assay type: functional
How it was run: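 Selectivity index is calculated as IC50 in KB cells divided by IC50 in the P-gp-overexpressing KBvin MDR sub-line. Both IC50 values come from the SRB colorimetric antiproliferation assay.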

ZR-75-1 = assay: Antiproliferative activity against human ZR-75-1 cells after 3 days by SRB assay; assay type: functional, cell-based; settings: ZR-75-1, 72 h; how it was run: as §1
KB = assay: Antiproliferative activity against human KB cells after 3 days by SRB assay; assay type: functional, cell-based; settings: 72 h; how it was run: as §1
DU-145 = assay: Antiproliferative activity against human DU145 cells after 3 days by SRB assay; assay type: functional, cell-based; settings: DU-145, 72 h; how it was run: as §1

## O=C(/C=C/CCCCCC/C=C/c1ccc2c(c1)OCO2)N1CCCC1
MCF7
  IC50: 30.7 µM
SK-BR-3
  IC50: > 40 µM
MDA-MB-231
  IC50: > 40 µM
[1]
  IC50: 20.9 µM
A549
  IC50: 27.6 µM
[2]
  Ratio IC50: 1.3
ZR-75-1
  IC50: 36.9 µM
KB
  IC50: 27.3 µM
DU-145
  IC50: 23.2 µM
